# Source: PubChem BioAssay (several laboratories)
# ROMK mod: human ROMK K+ channel modulation, primary screen. B-score at 10 µM. P48048. Tet-inducible ROMK, thallium flux fluorescence; actives lie on both sides. actives 2% (n = 130,000);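 active means signal ratio slope over the read window, or its plate-corrected B-score, at least 3 SD from the plate mean, either direction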;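 further: B-score of the F/F0 ratio slope over 7 to 12 s after thallium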
# Target sequence (P48048 whole entry, looked up): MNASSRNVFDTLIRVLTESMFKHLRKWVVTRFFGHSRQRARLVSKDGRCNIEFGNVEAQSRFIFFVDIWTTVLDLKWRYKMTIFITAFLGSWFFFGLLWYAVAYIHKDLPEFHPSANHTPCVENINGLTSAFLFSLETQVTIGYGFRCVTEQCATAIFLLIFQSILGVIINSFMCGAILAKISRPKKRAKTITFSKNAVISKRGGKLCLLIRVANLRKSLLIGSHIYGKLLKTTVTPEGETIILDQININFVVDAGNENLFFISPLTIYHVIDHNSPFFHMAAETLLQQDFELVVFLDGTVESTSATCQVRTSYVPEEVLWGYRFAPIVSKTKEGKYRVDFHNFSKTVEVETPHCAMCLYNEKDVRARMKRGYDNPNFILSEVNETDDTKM
# bCat nuc transl: modulators of beta-catenin nuclear translocation; HeLa beta-catenin nuclear translocation, immunofluorescence imaging; nuclear translocation activity, % at 5 µM; actives 0.3% (n = 190,000);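 active means nuclear translocation activity above 50% at 5 µM, with a well cell count of 50 or more; inconclusive means wells under 50 cells across six images, flagged as toxic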;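 further: per-cell ratio of nuclear to cytoplasmic median beta-catenin stain intensity; plate controls were DMSO negative control for no effect and GSK-3 inhibitor IX positive control for full effect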
#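 System: Human HeLa cells, endogenous beta-catenin | Compound dosing: 5 µM primary, 0.02–20 µM confirmation | Timing: 24 h compound exposure at 37°C, 5% CO2 | Measured by: Fluorescence imaging of beta-catenin antibody stain plus DAPI | Read-out basis: % activation of per-cell nuclear versus cytoplasmic median beta-catenin signal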
# MT stabilizer: microtubule stabilizers in HeLa cells. HeLa tubulin immunostaining HCS, 24 h; share of cells brighter than vehicle mean+2SD. AID 2205. actives 0.83% (n = 200,000). % tubulin-high responders, % at 10 µM;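 active means plate Z-score above 3 for both tubulin-high and condensed-nucleus cell shares, with cell loss under 80%, at 10 µM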;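 further: anti alpha tubulin signal scored within the nucleus-defined area of each cell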
# DTT redox prof: compounds producing H2O2 with reducing agent – biochemical, NIH compound library profiling, artefact control for MLSCN library redox annotation, primary screen | actives 0.03% (n = 200,000) | AID 878 | DTT-dependent redox cycling H2O2, phenol red/HRP absorbance; 100% = 100 µM peroxide control, 0% = buffer | activation, % at 10 µM;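 active means activation of at least 50% relative to the plate's high and low controls in the primary single-dose screen; inactive means activation below 50%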;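 further: compound incubated with DTT at 0.8 mM final as the reducing agent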
# Cl transport mod: modulators of human KCC2 chloride dependent transport | B-score of Tl+ flux slope (higher = more flux/activation; lower = inhibition) at 10 µM | AID 1456 | Q9H2X9 | actives 2.2% (n = 190,000) | KCC2 cells, thallium flux FluoZin-2 fluorescence;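 active means thallium flux slope and its plate-corrected score both differing from the plate sample mean at a set confidence after two filtering rounds, in either direction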;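 further: slope of fluorescence scaled to starting intensity during 10 to 20 s after thallium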
# ROMK retest: human ROMK channel modulation, retest confirmation. ROMK thallium flux, fluorescence ratio; active compounds read low. AID 1917. shares compounds with ROMK mod. normalized thallium flux (F/F0 slope) at 10 µM. actives 54% (n = 3,000);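 active means Flux at 10 µM at least 3 SD below or above vehicle control mean in one or both replicates; inconclusive means no clear call, values can overlap the other calls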
# The depositor's hits bear a star; ? = inconclusive; / = no result shown. In the library only some 3.7% were active in any assay of this set; here they are far more common.
SMILES,ROMK mod,bCat nuc transl,MT stabilizer,DTT redox prof,Cl transport mod,ROMK retest
O=S(=O)(Nc1cccc(-c2cn3cccnc3n2)c1)c1ccc(-c2ccccc2)cc1,/,/,1,1,-1.8,0.073
COc1ccccc1C(=O)NC(=S)Nc1cc(C(=O)O)ccc1C,/,0,3,0,-1.8,/
Cc1nc(NC(=S)NC(=O)c2cncc(Br)c2)ccc1Br,/,-1,7,0,/,/
CC(C(=O)NC(=O)NC1CCCCC1)N1CCN(C(c2ccccc2)c2ccccc2)CC1 (stereo not drawn),-3.3*,-2,2,1,-0.6,0.057*
N=c1n(CCO)c2ccccc2n1CCOc1ccc(Cl)cc1Cl,/,-1,6,-2,/,0.049*
COc1ccc(Nc2nnc(SCC(=O)c3cc(C)n(CC4CCCO4)c3C)s2)cc1 (stereo not drawn),-0.52,2,2,-1,-2,/
CCC(CC)c1nnc(NC(=O)CCNC(=O)c2ccccc2Cl)s1,-0.87,-2,3,0,-0.73,/
O=[N+]([O-])/C=C\c1ccc(N2CCCC2)c(F)c1,/,-1,3,0,-1.4,0.042*
COc1ccc(S(=O)(=O)NCC2CCC(C(=O)NCC(OC)OC)CC2)cc1 (stereo not drawn),-0.46,-1,2,-2,-0.041,/
COc1ccc(S(=O)(=O)N2CCCC2C(=O)Nc2ccc(O)cc2)cc1 (stereo not drawn),/,1,2,0,-0.14,/
CCCCCCN1C=CC=C/C1=C/C=C(C#N)C#N,-6.9*,/,3,0,-3.4,0.046*
CCN(CC)c1ccc(/C=C2/C(=O)ON=C2C)cc1,-5.7*,-3,5,0,-0.75,0.036*
CC(C)CCNC(=O)NC(=O)COC(=O)C1=COCCO1,0.46,-3,3,2,-0.57,0.079
O=S(=O)(Nc1nc2c(s1)CCCC2)c1ccc(Br)cc1,-3.2*,8,4,1,-0.42,0.076
Cc1c(CCCN)c2ccccc2n1Cc1ccccc1,-2.9*,2,1,-1,/,0.05*
O=C(O)c1nn(CC(=O)N(C2CCCCC2)C2CCCCC2)c(=O)c2ccccc12,1.1,-1,2,0,0.9,/
O=C(CSc1nnc2ccccn12)N1CCc2ccccc21,-0.21,-3,1,10,/,/
O=C(Nc1cccnc1)c1ccc(Cl)c(S(=O)(=O)N2CCCCCC2)c1,/,-6,2,2,-1,?
COc1cccc(C(c2nnnn2C(C)(C)C)N2CCN(C3CCCCC3)CC2)c1OC (stereo not drawn),-2.4*,-8,5,-1,/,?
CCOC(=O)N1CCN(c2ccc(S(=O)(=O)N(Cc3ccccc3)Cc3ccccc3)cn2)CC1,/,-2,6,1,-0.089,0.075
O=C(O)CCC(NC(=O)C1CCCN1C(=O)OCc1ccccc1)C(=O)O (stereo not drawn),1.5*,0,2,0,0.37,0.084
CCN(CC)c1ccc(/C=C2\C(=O)N(c3nnc(C)c(=O)[nH]3)N=C2C)cc1,/,19,/,/,-2.5,0.029*
COc1ccc(N=C2S/C(=C\c3ccc(N4CCOCC4)o3)C(=O)N2CCc2c[nH]c3ccccc23)cc1,/,/,4,2,-0.83,0.058*
CCN1CCCc2cc(CN(CCN3CCOCC3)C(=O)Nc3ccc(C)c(C)c3)ccc21,-3.5*,/,2,0,-0.53,0.056*
Cc1ccc(-n2c(O)c(/C=N/NC(=O)C3COc4ccccc4O3)c3ccccc3c2=O)cc1 (stereo not drawn),-2.7*,/,2,/,-1.4,0.052*
SMILES,ROMK mod,bCat nuc transl,MT stabilizer,DTT redox prof,Cl transport mod,ROMK retest
COc1ccc(Br)cc1C(=O)Nc1ccc(C(=O)O)cc1,-0.28,3,2,-1,-0.71,/
O=C(CSc1nc(-c2cccs2)cc(C(F)(F)F)n1)Nc1cc(OCC(F)(F)C(F)F)cc([N+](=O)[O-])c1,-0.31,-2,6,0,-0.43,/
Cc1cc2c3c(c1)C(C)CC(C)(C)N3C(=O)C2=O (stereo not drawn),3.1*,0,2,1,-1.8,?
CCOC(=O)c1cnc2ccc(C)cc2c1Sc1ccccc1C(=O)OC,-0.48,-1,2,-8,/,/
Cc1ccc(C(=O)N/N=C2\CCCc3ccccc32)c(C)c1,-0.47,2,2,-1,0.26,/
COc1ccccc1-c1cc(C(=O)N2CCN(c3ccccc3OC)CC2)no1,3.3*,1,36,2,-1.2,0.085
Cc1ccc(-n2c(-c3ccc(Br)cc3)c[n+]3c2CCc2ccc4cccnc4c2-3)cc1,/,0,5,0,-1.4,0.034*
O=C(Nc1ccc(S(=O)(=O)Nc2ccccc2)cc1)c1ccc(CN2CCOCC2)cc1,-2.8,1,3,-1,-0.22,/
O=S(=O)(c1ccc(Cl)s1)N1CCN(Cc2ccccc2)CC1,-1.9,-1,6,-2,-1.2,/
Clc1ccc(C2=C3CCCCn4c(-c5ccccc5)c[n+](c43)C2)cc1,/,/,3,3,1.1,0.064*
CC1CCCCN1CCCNC(=O)c1ccc2c(=O)n(CCc3ccccc3)c(=O)[nH]c2c1 (stereo not drawn),-3*,-12,1,0,-0.17,?
CC1CCCCC1NC(=O)CN1C(=O)CSc2cc(S(=O)(=O)N3CCCCCC3)ccc21 (stereo not drawn),-4.5*,-2,4,-1,-3,0.065*
O=C(NNc1nc2cc3c(cc2s1)OCCO3)c1ccccc1,0.64,-1,1,0,-0.45,/
COc1ccc(-c2c[n+]3c4n2CCCCC4=C(c2ccc(Br)cc2)C3)cc1,-4.6*,-3,7,-1,/,0.052*
COC(CNC(=O)c1coc2nc3ccccc3nc12)OC,/,0,/,/,0.82,/
N#C/C(=C\c1cccc(O)c1)c1nc2ccccc2o1,/,-1,/,/,-2,/
O=C(Nc1ccc2c(c1)C(=O)NC2=O)c1ccc(S(=O)(=O)N2CCCC2)cc1,-0.7,-2,2,0,-0.2,/
CSc1nc(N2CCOCC2)c2c3c(sc2n1)CCCC3,/,/,2,1,-0.033,/
CCOc1c(Cl)cc(C(=O)Nc2ccccc2C(=O)O)cc1Cl,-3.6*,-4,2,3,-1.9,0.054*
Cc1nn(-c2ccccc2)c(N2CCCC2)c1/C=C1\N=C(c2ccc(F)cc2)OC1=O,-1.5*,2,2,0,-0.076,0.066*
O=C(N[C@@H](Cc1ccccc1)C(=O)NC1CCCCC1)c1ccco1,1.9*,/,2,0,0.35,0.08
Cc1cccc(C(=O)NCC(=O)N2CC(=O)Nc3ccccc32)c1,0.16,-1,3,0,0.0032,/
O=C(NCC1CCCO1)C1CCCN(c2ncccn2)C1 (stereo not drawn),/,-2,4,0,0.44,0.076
COC(=O)c1sccc1NC(=O)CC1C(=O)NCCN1C(=O)Nc1ccc(C(F)(F)F)cc1 (stereo not drawn),0.71,0,/,/,0.14,/
